Screening data as filed in PubChem BioAssay.
Only some compounds are listed: those with a hit (about 1.2% of all), similar ones and a draw of the others.
Diaphorase inh: diaphorase inhibitors and chemical oxidizers, primary screen, counter-screen for diaphorase-coupled primary assays, biochemical, uHTS, resorufin fluorescence; diaphorase resazurin-to-resorufin fluorescence, NADH, 16 min; bacterial (C. kluyveri) enzyme, not human; inhibition, % at 20 µM; 190,000 tested, 0.69% active;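 active = primary screen inhibition at 20 µM above a set limit, cut at about 50% in these data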;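 note: plate controls were DMSO with full reaction for no effect and wells lacking NADH for full effect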
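Test system: Clostridium kluyveri diaphorase enzyme / Quantity: diaphorase at 0.14 U/mL in enzyme working solution / Incubation: 16-min room-temperature incubation before reading / Benchmarks: NADH-free wells as positive control, DMSO-only neutral wells / Signal: resorufin fluorescence 544/590 nm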
Diaphorase act: compounds boosting diaphorase resazurin reduction – biochemical, uHTS, resorufin fluorescence, counter-screen for diaphorase-coupled primary assays, primary screen; Diaphorase/resazurin coupled assay, 16 min; active compounds read high; 1 = vehicle wells, 0 = NADH-free wells; 190,000 tested, 0.005% active; activation factor at 20 µM;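 active = diaphorase activity raised at least twofold by the compound at 20 µM; inactive = activation factor below 2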
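Test system: Clostridium kluyveri diaphorase, purified enzyme; input: enzyme 0.07 U/mL final; buffer or medium: 50 mM HEPES pH 7.4 with 4.542 mM MgCl2, 0.005% Tween 20; also added: 0.114 mM NADH and 0.1 mM resazurin, final amounts; schedule: 16 min enzyme reaction, ambient temperature; technique: fluorescence of resorufin, 544 nm excitation, 590 nm emission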
G6PDH counter: L. mesenteroides G6PDH inhibitors, counter-screen for G6PDH-coupled screening assays, biochemical, Leuconostoc mesenteroides enzyme; glucose-6-phosphate dehydrogenase [Leuconostoc mesenteroides]; Purified L. mesenteroides G6PDH, diaphorase/resazurin coupled fluorescence, 45 min; inhibition, % at 5 µM; 200,000 tested, 0.12% active; in the data active = inhibition above about 50%
PfGluPho inh: PfG6PD enzyme inhibitors, primary screen, biochemical, fluorescence intensity, uHTS. PfGluPho enzyme, NADPH resazurin-diaphorase fluorescence. inhibition, % at 20 µM. 350,000 tested, 0.78% active. glucose-6-phosphate dehydrogenase-6-phosphogluconolactonase (Plasmodium falciparum 3D7);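 active = inhibition reaching at least a set limit at 20 µM in the primary screen, cut at about 59% in these data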;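 note: 0% = DMSO wells with substrate and 100% = DMSO wells lacking glucose-6-phosphate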
HKDC1 inhibitor: HKDC1 hexokinase inhibitors, primary screen, biochemical, fluorescence, uHTS; 340,000 tested, 0.16% active; AID 493160, 2011; Q2TB90; recombinant HKDC1, G6PDH/diaphorase resazurin coupled fluorescence; inhibition, % at 20 µM;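 active = inhibition above about 35% when tested at 20 µM, limit read from the data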;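 note: plate controls were DMSO wells with enzyme for no effect and DMSO wells lacking enzyme for full effect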
Target sequence (Q2TB90 whole entry, looked up): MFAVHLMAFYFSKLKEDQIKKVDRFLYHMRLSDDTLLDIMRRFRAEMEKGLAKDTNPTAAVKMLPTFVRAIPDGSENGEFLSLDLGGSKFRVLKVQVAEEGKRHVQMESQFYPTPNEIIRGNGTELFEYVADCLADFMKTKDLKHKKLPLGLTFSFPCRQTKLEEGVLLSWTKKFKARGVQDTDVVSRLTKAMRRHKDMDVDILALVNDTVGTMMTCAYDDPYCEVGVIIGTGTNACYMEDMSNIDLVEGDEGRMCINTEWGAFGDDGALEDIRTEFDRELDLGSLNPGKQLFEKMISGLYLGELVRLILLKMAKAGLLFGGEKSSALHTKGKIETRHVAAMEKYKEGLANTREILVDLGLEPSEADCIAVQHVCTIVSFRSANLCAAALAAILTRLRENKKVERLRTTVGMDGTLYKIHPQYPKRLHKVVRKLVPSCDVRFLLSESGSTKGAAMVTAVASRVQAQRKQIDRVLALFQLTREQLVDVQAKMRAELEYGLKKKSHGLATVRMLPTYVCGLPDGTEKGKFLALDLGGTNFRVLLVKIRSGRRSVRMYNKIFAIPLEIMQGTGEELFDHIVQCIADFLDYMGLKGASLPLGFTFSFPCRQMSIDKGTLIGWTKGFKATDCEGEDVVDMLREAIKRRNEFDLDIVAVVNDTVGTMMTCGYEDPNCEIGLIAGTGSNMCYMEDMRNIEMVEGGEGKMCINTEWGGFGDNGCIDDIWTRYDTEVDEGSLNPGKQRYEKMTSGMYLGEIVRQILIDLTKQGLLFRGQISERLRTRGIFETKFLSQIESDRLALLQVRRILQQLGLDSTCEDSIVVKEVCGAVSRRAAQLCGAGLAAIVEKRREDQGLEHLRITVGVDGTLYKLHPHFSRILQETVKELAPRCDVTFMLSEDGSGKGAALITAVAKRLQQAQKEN
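Test system: recombinant HKDC1 (HK5) hexokinase enzyme, produced in-house; Amount: enzyme 5 µg/mL final; Buffer or medium: Tris pH 8.0 buffer with MgCl2, Tween-20, BSA, BME; Reagent: glucose and ATP substrates; Doses: 20 µM test compound, 1% DMSO; Incubation: 90 min reaction incubation at room temperature, dark; Detection: resorufin fluorescence at 613 nm.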
PfGluPho conf: PfG6PD inhibitors, hit retest, confirmation, biochemical, fluorescence intensity, single concentration; shares compounds with PfGluPho inh; recombinant PfGluPho, NADPH-diaphorase-resazurin fluorescence; inhibition, % at 20 µM; 2,400 tested, 34% active; AID 504753, 2011;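 active = inhibition of at least 50% at 20 µM in any single replicate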;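 note: 0% = DMSO with substrate and 100% = DMSO lacking glucose-6-phosphate substrate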
Diaph ctr 10uM: diaphorase inhibitors and chemical oxidizers, confirmation, counter-screen for P. falciparum G6PD inhibitor project, biochemical, fluorescence intensity, 10 µM NADPH; shares compounds with PfGluPho inh; 820 tested, 39% active; diaphorase-coupled resazurin reduction, NADPH 10 uM; inhibition, % at 20 µM;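 active = average inhibition reaching 50% or more with the compound at 20 µM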;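 note: resorufin red fluorescence formed as diaphorase reduces resazurin using NADPH; 0% = DMSO with enzyme and 100% = DMSO without enzyme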
Diaphorase 30uM: diaphorase inhibitors and chemical oxidizers, confirmation, counter-screen for P. falciparum G6PD inhibitor project, biochemical, fluorescence intensity, 30 µM NADPH | shares compounds with PfGluPho inh | Diaphorase/resazurin coupled assay, resorufin fluorescence | inhibition, % at 20 µM | 820 tested, 29% active | AID 504863, 2011;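 active = inhibition averaging 50% or more, tested at 20 µM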;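 note: 0% = DMSO with enzyme and 100% = DMSO wells lacking diaphorase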
* hit, by the source's call; / = not tested or not shown.

SMILES	Diaphorase inh	Diaphorase act	G6PDH counter	PfGluPho inh	HKDC1 inhibitor	PfGluPho conf	others
Cc1ccc[n+](C2C(c3ccc([N+](=O)[O-])cc3)C(C#N)=C([S-])NC2(O)C2CC2)c1 (stereo unspecified)	1.7	1	0.7	30.3	-3.3	/
CC(C)=CCC/C(C)=C/C=N/NC(=O)c1ccccc1[N+](=O)[O-]	7.9	0.9	3.0	66.8*	4.8	26.0
Nc1cc(N)nc(SCC(=O)N2CCN(S(=O)(=O)c3ccccc3)CC2)n1	/	/	/	3.6	-2.8	/
O=C(Cc1cccc2ccccc12)N/N=C/c1ccc(Sc2nc3ccccc3s2)o1	4.1	1	6.6	74.2*	4.9	5.8
Cc1ccc(-c2c(C(=O)N/N=C/c3cccs3)nnn2-c2nonc2N)cc1	/	/	/	80.7*	2.9	69.4*	Diaph ctr 10uM=61.1*;Diaphorase 30uM=48.4
Oc1ccc(CN2CCN(Cc3ccccc3)CC2)c2cccnc12	/	/	/	-22.7	-2.2	/
CC1(OC(=O)C2CCCC2)C(=O)C=C2C=C(c3ccsc3)N(CCCCO)C=C2C1=O (stereo unspecified)	/	/	/	65.8*	18.9	35.8
COc1ccc(CCCC(=O)NCC(=O)N/N=C/c2cc(Cl)ccc2OC)cc1	/	/	/	82.8*	1.6	55.4*	Diaph ctr 10uM=59.1*;Diaphorase 30uM=53.3*
CC(Sc1nc2cc([N+](=O)[O-])ccc2n1-c1ccc(F)cc1)C(=O)NCc1ccc2c(c1)OCO2 (stereo unspecified)	27.7	0.7	10.1	56.7	1.3	/
CN(Cc1ccccc1)S(=O)(=O)c1nnc(NC(=O)c2ccccc2)s1	/	/	/	43.6	-0.5	/
Cc1cc(O)ccc1NC(=O)CCN1C(=O)c2ccc([N+](=O)[O-])cc2C1=O	31.4	0.7	13.9	-4.7	-1.7	/
O=C(O)CCn1c(-c2ccccn2)nc2ccccc21	/	/	/	-10.0	-0.2	/
Cc1ccc(/C=N/NC(=O)CSCc2ccc(Cl)cc2)cc1	12.0	0.9	-6.2	59.4*	7.2	11.5
CC(C)c1ccc(NC(=O)c2cccc(Br)c2)cc1	8.9	0.9	8.8	68.4*	-4.1	1.9
CCOC(=O)c1nc(NCc2ccccc2)sc1C	/	/	/	68.2*	-8.0	26.4
CC(C)C(c1nnnn1Cc1ccc(F)cc1)N1CCN(c2ccc(O)cc2)CC1 (stereo unspecified)	62.0*	0.4	17.7	63.7*	-5.6	18.6
CN1C(=O)CSc2ccc(NC(=O)N3CCc4ccccc43)cc21	-0.9	1	3.7	86.8*	-4.1	59.5*	Diaph ctr 10uM=45.2;Diaphorase 30uM=35.3
O=C(Nc1ccc(OCC(F)(F)C(F)F)c(C(F)(F)F)c1)c1ccc(Cl)cc1	/	/	/	85.9*	2.8	-2.0
NS(=O)(=O)c1ccc(N=C2C(=O)Nc3ccccc32)cc1	/	/	/	-17.6	5.0	/
O=C(Nc1cccc(C(=O)Nc2cccc(Br)c2)c1)c1ccccc1	/	/	/	26.2	3.1	/
Cc1nn(C)c(C(=O)N/N=C/c2cccc3ccccc23)c1Cl	11.6	0.9	-6.0	76.1*	-6.5	38.8
COc1ccc(NS(=O)(=O)c2cc(NC(=O)c3ccc(Cl)cc3)ccc2N2CCOCC2)cc1	/	/	/	20.0	-1.5	/
CC(=O)C(Sc1ncnc2c1nnn2-c1ccc(F)cc1)C(=O)N(C)C (stereo unspecified)	12.6	0.9	5.0	61.9*	-5.9	19.1
COc1ccc(C(=O)Nc2ccc(OCC(F)(F)C(F)F)c(C(F)(F)F)c2)cc1OC	29.4	0.7	0.3	28.9	9.6	/
Cc1ccc(-c2c(C(=O)N/N=C/c3cccc(Cl)c3)nnn2-c2nonc2N)cc1	/	/	/	144.8*	2.5	110.3*	Diaph ctr 10uM=99.3*;Diaphorase 30uM=83.6*
SMILES	Diaphorase inh	Diaphorase act	G6PDH counter	PfGluPho inh	HKDC1 inhibitor	PfGluPho conf	others
CCOc1ccc(C(=O)Nc2nnc(S(=O)(=O)N(C)Cc3ccco3)s2)cc1	/	/	/	-6.3	-3.4	/
O=S1(=O)c2ccc(Br)cc2N2CCC[C@H]2CN1Cc1ccccc1	/	/	/	72.7*	4.9	7.5
O=S(=O)(Nc1cc(Sc2cccc3cccnc23)c(O)c2ccccc12)c1ccc(F)cc1	26.4	0.7	22.2	98.4*	27.7	84.8*	Diaph ctr 10uM=22.3;Diaphorase 30uM=15.9
Cc1ccc(/C=C/C(=O)Nc2ccc([N+](=O)[O-])cc2)o1	12.2	0.9	13.5	88.0*	0.1	44.8
Cc1cc([N+](=O)[O-])nn1CC(=O)Nc1sc2c(c1C(N)=O)CCCC2	16.7	0.8	0.9	-0.9	5.1	/
Cc1ccsc1/C=N/NC(=O)c1nnn(-c2nonc2N)c1-c1ccc2c(c1)OCO2	/	/	/	65.9*	1.5	31.5
Cc1ccc(SC(C)C(=O)N2CCC(C(N)=O)CC2)cc1 (stereo unspecified)	6.3	0.9	-8.3	2.3	-2.0	/
Cc1cccc(NC(=S)N2CCN(S(=O)(=O)c3cccc(F)c3)CC2)c1	18.0	0.8	4.9	0.3	-5.0	/
COc1ccc(/C=N/Nc2ccc([N+](=O)[O-])cc2)cc1O	/	/	/	80.6*	-0.9	13.3
CCOC(=O)c1c2ccc(OCC(=O)NN)cc2n2ccccc12	64.4*	0.4	42.8	47.0	17.1	58.6*	Diaph ctr 10uM=60.7*;Diaphorase 30uM=37.7
O=C(CN1C(=O)c2ccccc2C1=O)c1ccccc1	12.6	0.9	1.4	-10.4	5.0	/
